Published values pooled from the literature.
pEC50, pIC50: −log10 of the molar value.
Effect on: cell growth or viability

| SMILES | cell line | test | conditions | endpoint | result |
| --- | --- | --- | --- | --- | --- |
| O=C(NCCc1ccccc1)Nc1nc2cc(-c3ccc4ncn(CCN5CCOCC5)c(=O)c4c3)ccc2s1 | PC-9 | MTT | 72 h | pIC50 | 5.09 |
| O=C(Nc1ccc(-c2cn(Cc3ccc(Br)cc3)nn2)cc1)Nc1ccccc1Br | PC-9 | CCK-8 | 50 µM, 72 h | viability | 106% |
| CCCCCCCCCCCCCCCCCCOc1ccccc1CC(=O)OCC[N+]1(C)CCCC1 | EKVX | SRB | 10 µM | inhibition | 46.1% |
| Nc1ccccc1/N=c1\cc(-c2ccc3c(c2)OCO3)oc2ccccc12 | HCT-116 | CCK-8 | 1 µM | inhibition | 1.69% |
| COc1ccc(NC(=O)Nc2cccc(-c3cn(Cc4ccc(C)cc4)nn3)c2)cc1 | PC-9 | CCK-8 | 20 µM, 72 h | viability | 159% |
| CC(C)NC(=O)Nc1nc2cc(-c3ccc4ncn(Cc5ccccc5)c(=O)c4c3)ccc2s1 | PC-9 | MTT | 72 h | pIC50 | < 4.70 |
| NCCC(=O)Nc1ccccc1/N=c1\cc(-c2ccc3oc(N)nc3c2)oc2ccccc12 | HCT-116 | CCK-8 | 1 µM | inhibition | 42.7% |
| O=C(NCc1ccccc1)Nc1nc2cc(-c3ccc4ncn(Cc5ccccc5)c(=O)c4c3)ccc2s1 | PC-9 | MTT | 72 h | pIC50 | < 4.70 |
| N#CCCN(C(=O)CCl)c1ccc2c(c1)OCCN2CC(=O)N1CCC(C(=O)Nc2ccc(C(=O)NCCCCCCC(=O)NO)cc2)CC1 | U-87 MG | MTT |  | pEC50 | < 4.30 |
| O=C(Nc1ccc(Cl)cc1)Nc1cccc(-c2cn(Cc3ccc(Cl)cc3)nn2)c1 | PC-9 | CCK-8 | 50 µM, 72 h | viability | 110% |
| CC(C)(C)[C@H](N)C(=O)Nc1ccccc1/N=c1\cc(-c2ccc3c(c2)OCO3)oc2ccccc12 | HCT-116 | CCK-8 | 1 µM | inhibition | 14.6% |
| O=C(Nc1ccc(Cl)cc1)Nc1nc2cc(-c3ccc4ncn(Cc5ccccc5)c(=O)c4c3)ccc2s1 | PC-9 | MTT | 72 h | pIC50 | < 4.70 |
| CCCCCCCCCCCCCCCCCCOc1ccccc1CC(=O)OCC[N+](CC)(CC)CC | EKVX | SRB | 10 µM | inhibition | 56.6% |
| Cc1nc(Nc2ncc(C(=O)Nc3c(C)cccc3Cl)s2)cc(N2CC[C@H](O)C2)n1 | WSUDLCL2 | ATP luminescence | 10 µM, 72 h | inhibition | 13% |
| COCCC(=O)Nc1ccccc1/N=c1\cc(-c2ccc3nc(N)oc3c2)oc2ccccc12 | HCT-116 | CCK-8 | 1 µM | inhibition | 3.71% |
| COc1ccc(NC(=O)Nc2cccc(-c3cn(Cc4ccc(Br)cc4)nn3)c2)cc1 | PC-9 | CCK-8 | 50 µM, 72 h | viability | 90.3% |
| O=C(Nc1ccc(Cl)cc1)Nc1ccc(-c2cn(Cc3ccc(Cl)cc3)nn2)cc1 | PC-9 | CCK-8 | 20 µM, 72 h | viability | 86% |
| CCCCCCCCCCCCCCCCCCOc1ccccc1CC(=O)OCC[N+]1(C)CCCCC1 | EKVX | SRB | 10 µM | inhibition | 36.9% |
| COc1ccc(NC(=O)Nc2ccc(-c3cn(Cc4cccc(Cl)c4)nn3)cc2)cc1 | PC-9 | CCK-8 | 20 µM, 72 h | viability | 98.2% |
| O=C(NCc1cn(Cc2ccc(Br)cc2)nn1)Nc1ccc(Cl)cc1 | PC-9 | CCK-8 | 20 µM, 72 h | viability | 111% |
| COc1ccc(NC(=O)Nc2cccc(-c3cn(Cc4ccccc4C)nn3)c2)cc1 | PC-9 | CCK-8 | 50 µM, 72 h | viability | 98.2% |

| SMILES | cell line | test | conditions | endpoint | result |
| --- | --- | --- | --- | --- | --- |
| O=C(NCc1cn(Cc2cccc(Cl)c2)nn1)Nc1ccc(Cl)cc1 | PC-9 | CCK-8 | 20 µM, 72 h | viability | 90.9% |
| O=C(NN=Cc1ccc(O)cc1)c1nc2ccccc2s1 | HCT-116 | MTT | 100 µM, 48 h | cell death | 50% |
| O=C(Nc1ccc(Cl)cc1)Nc1cccc(-c2cn(Cc3cccc(Br)c3)nn2)c1 | PC-9 | CCK-8 | 50 µM, 72 h | viability | 92.9% |
| CCCCCCCCCCCCCCCCCCOc1cccc(CC(=O)OCC[N+]2(C)CCCC2)c1 | EKVX | SRB | 10 µM | inhibition | 1.14% |
| CNCCC(=O)Nc1ccccc1/N=c1\cc(-c2ccc3nc(N)oc3c2)oc2ccccc12 | HCT-116 | CCK-8 | 1 µM | inhibition | 76.8% |
| O=C(Nc1ccc(Cl)cc1)Nc1cccc(-c2cn(Cc3cccc(Cl)c3)nn2)c1 | PC-9 | CCK-8 | 20 µM, 72 h | viability | 102% |
| O=C(Nc1ccccc1/N=c1\cc(-c2ccc3c(c2)OCO3)oc2ccccc12)N1CCOCC1 | HCT-116 | CCK-8 | 1 µM | inhibition | 11.2% |
| C[C@H](Nc1ccc2c(c1)OCCn1cc(N3C(=O)OC[C@H]3C(F)F)nc1-2)C(N)=O | AGS | ATP luminescence | 5 days | pEC50 | 6.80 |
| COc1ccc(NC(=O)Nc2cccc(-c3cn(Cc4cccc(Cl)c4)nn3)c2)cc1 | PC-9 | CCK-8 | 20 µM, 72 h | viability | 143% |
| CCCCCCCCCCCCCCCCCCOc1cccc(CC(=O)OCC[N+](CC)(CC)CC)c1 | EKVX | SRB | 10 µM | inhibition | 22.3% |
| O=C(Nc1ccc(Cl)cc1)Nc1ccc(-c2cn(Cc3cccc(Cl)c3)nn2)cc1 | PC-9 | CCK-8 | 50 µM, 72 h | viability | 76.4% |
| CCCCCCCCCCCCCCCCCCOc1ccc(CC(=O)OCC[N+]2(C)CCCCC2)cc1 | EKVX | SRB | 10 µM | inhibition | 2.11% |
| NCC(=O)Nc1ccccc1/N=c1\cc(-c2ccc3c(c2)OCCO3)oc2ccccc12 | HCT-116 | CCK-8 | 1 µM | inhibition | 16.4% |
| COc1ccc(NC(=O)NCc2cn(Cc3ccc(Br)cc3)nn2)cc1 | PC-9 | CCK-8 | 50 µM, 72 h | viability | 143% |
| Cc1nc(NC(=O)N2CCC[C@H]2C(N)=O)sc1-c1ccnc(C(C)(C)C(F)(F)F)c1 | AGS | ATP luminescence | 5 days | pEC50 | 5.52 |
| O=C(Nc1cccc(F)c1)Nc1nc2cc(-c3ccc4ncn(CCN5CCOCC5)c(=O)c4c3)ccc2s1 | PC-9 | MTT | 72 h | pIC50 | < 4.70 |
| CS(=O)(=O)NCCC(=O)Nc1ccccc1/N=c1\cc(-c2ccc3nc(N)oc3c2)oc2ccccc12 | HCT-116 | CCK-8 | 1 µM | inhibition | 3.17% |
| CCCCCCCCCCCCCCCCCCOc1cccc(CC(=O)OCC[N+]2(C)CCCCC2)c1 | EKVX | SRB | 10 µM | inhibition | 3.05% |
| O=C(Nc1ccc(-c2cn(Cc3ccc(Cl)cc3)nn2)cc1)Nc1ccccc1Br | PC-9 | CCK-8 | 20 µM, 72 h | viability | 98.3% |
| COc1ccc(NC(=O)NCc2cn(Cc3ccccc3C)nn2)cc1 | PC-9 | CCK-8 | 50 µM, 72 h | viability | 109% |
| O=C(Nc1cccc(C(F)(F)F)c1)Nc1nc2cc(-c3ccc4ncn(CCN5CCOCC5)c(=O)c4c3)ccc2s1 | PC-9 | MTT | 72 h | pIC50 | < 4.70 |
